# Assay outcomes: PubChem BioAssay, several laboratories
# H9c2 TAG inh = reduces triacylglycerol accumulation in H9c2 cells; Nile Red lipid (TAG) fluorescence; cells loaded with 200 µM oleic acid; inhibition, % at 12.5 µM; actives 0.66% (n = 230,000); AID 651582;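 active means pattern-corrected inhibition of lipid staining of at least 50% with the nuclear-stain viability signal not falling by more than 50%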;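 further: 0% = DMSO wells and 100% = triacsin C control wells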
# Bfl-1 A1 inh = inhibitors of the anti-apoptotic protein A1, read as caspase activation. MEF A1-2A-BIM cells, Caspase-Glo 3/7 luminescence, 3 h; percent of clofoctol response, vehicle zero. caspase activation, % (test concentration not listed). actives 0.066% (n = 330,000);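 active means over half of replicate activation scores above 10%, or exactly half above 10 with the replicate mean above 10; inconclusive means replicate mean below 10 yet half the replicates above 10; inactive means over half of replicates below 10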
# SR-BI DiI-HDL act = activators of SR-BI mediated HDL lipid uptake; CHO ldlA[mSR-BI] cells, DiI-HDL uptake fluorescence, 3 h; 100 = double the neutral-control signal; activation, % at 12.5 µM; actives 0.096% (n = 320,000); AID 504775;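 active means mean replicate activation of at least 60% and every replicate at or above 60%; inconclusive means mean or all-replicate condition met, but not both; inactive means mean below 60% and not all replicates reaching 60%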;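 further: 0% = median plate neutral-control signal and 100% = twice that signal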
#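 Material: SR-BI-overexpressing, LDLR-lacking CHO cells | Dosing: Single compound concentration, delivered by pin transfer | Probe or stimulus: Labelled HDL, 10 µg/mL | Signal: Bottom-read cell fluorescence after medium removal, ex 550/em 595 nm | Schedule: 3 h, 37 °C | Evaluation: HDL uptake via cellular fluorescence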
# SR-BI HDL uptake = inhibitors of mouse SR-BI mediated HDL lipid uptake | Q61009 | ldlA[mSR-BI] CHO cells, DiI-HDL uptake fluorescence, 3 h | inhibition, % at 12.5 µM | actives 0.96% (n = 320,000) | AID 488896;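 active means mean replicate inhibition of at least 70% and a set share of replicates each scoring 70 or more; inconclusive means meets just one of the two criteria; inactive means fails both criteria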;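 further: 0% = median of neutral control wells and 100% = median of positive control wells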
# Target sequence (Q61009 whole entry, looked up): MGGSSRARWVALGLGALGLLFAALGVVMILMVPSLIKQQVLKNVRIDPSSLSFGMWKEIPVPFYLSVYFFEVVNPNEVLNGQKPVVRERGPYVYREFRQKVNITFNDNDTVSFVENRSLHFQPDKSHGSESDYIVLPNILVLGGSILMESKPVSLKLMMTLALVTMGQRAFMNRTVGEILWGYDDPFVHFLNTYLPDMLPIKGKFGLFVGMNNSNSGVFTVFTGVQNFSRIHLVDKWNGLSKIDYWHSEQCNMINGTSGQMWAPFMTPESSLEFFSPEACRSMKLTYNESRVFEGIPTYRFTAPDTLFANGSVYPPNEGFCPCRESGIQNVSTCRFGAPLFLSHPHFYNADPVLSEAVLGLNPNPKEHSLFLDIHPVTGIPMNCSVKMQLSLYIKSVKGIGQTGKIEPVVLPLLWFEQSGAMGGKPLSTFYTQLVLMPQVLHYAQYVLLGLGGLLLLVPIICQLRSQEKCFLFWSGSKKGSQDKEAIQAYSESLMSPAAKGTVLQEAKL
# Vif imaging = HIV Vif inhibition; actives 0.35% (n = 340,000); AID 602346; inhibition, % at 7.49 µM; HEK293T cells, Vif self-association by quenched fluorescence, imaging, 24 h; in the data active means inhibition above about 50%, passing the limit was not always enough; inconclusive means no clear call, values can overlap the other calls; inactive means below about 31%
# * hit, by the source's call; ? = inconclusive; / = no result shown. Compounds with a hit are over-represented: about 1.6% of the library has one in this group of screens.
SMILES,H9c2 TAG inh,Bfl-1 A1 inh,SR-BI DiI-HDL act,SR-BI HDL uptake,Vif imaging
COc1ccc(C(=O)NC(=S)Nc2nc(-c3ccc(OC)c(Br)c3)cs2)cc1Br,/,0,-62,62,15
COc1cccc(/C=N/NC(=O)c2cnccn2)c1O,54*,-3,-4,4,6
Cc1ccc(C)c(N=Nc2nc3ccccc3n2C)c1,/,-6,-37,37,-7
Cc1ccc(C)c(NC(=S)N(C)CCO)c1,-9,0,14,-14,-19
COc1cc(C2c3cc4c(cc3OC(N3CCCC3)C2C)OCO4)cc(OC)c1O (configuration not stated),3,/,-7,7,5
Cc1ccc(C)c(N2C(=O)CC(Cc3ccc(Cl)cc3)C2=O)c1 (configuration not stated),/,0,-12,12,7
O=C(CSc1ccc(Br)cc1)Nc1ccc(N2CCOCC2)cc1,1,0,6,-6,11
C/C(=N/NS(=O)(=O)c1ccc(Br)cc1)c1cccc(NC(=O)C2CC2)c1,-9,/,/,/,-2
COc1ccc(S(=O)(=O)N2CCOC2CNC(=O)C(=O)NCCCn2ccnc2)cc1OC (configuration not stated),5,0,9,-9,-1
Cc1cc(Cl)cc(C)c1OCCOCCNCc1ccccc1,/,0,12,-12,1
Cn1nc(-c2ccc(Cl)cc2)c2cc(C(=O)NCC3CCCO3)sc21 (configuration not stated),32,0,-87,87*,-8
O=C(c1cc(-c2ccncc2)nc2ccc(Cl)cc12)N1CCN(Cc2ccc3c(c2)OCO3)CC1,23,0,-1,1,1
COc1ccc(-c2nn(-c3ccccc3)cc2/C=N/NC(=O)c2cccc(S(=O)(=O)Nc3ccccc3Cl)c2)cc1,/,1,-80,80*,5
CC1=NN(C(=O)c2ccccc2-n2cccc2)C(O)(C(F)(F)F)C1 (configuration not stated),/,1,32,-32,-9
Cc1ccc(NC(=O)N[C@H](C(=O)O)C(C)C)c(C)c1,-9,0,/,/,1
O=C1CC(SC(=Nc2ccccc2)Nc2ccccc2)C(=O)N1c1cccc2ccccc12 (configuration not stated),17,0,-93,93*,6
COC(=O)c1cc(C)ccc1OCc1ccc([N+](=O)[O-])cc1,5,0,-27,27,82*
O=C(Nc1ccccc1C(=O)NC(Cc1ccccc1)C(=O)NC1CCCCC1)c1ccccc1 (configuration not stated),22,0,-11,11,-3
CC(=O)Nc1nc(-c2ccc3c(c2)CCN3C(=O)C2CC2)c(C)s1,/,0,-95,95*,7
Cc1c(NC(=O)COc2ccc(C(C)C)cc2)c(=O)n(-c2ccccc2)n1C,8,0,22,-22,/
COc1ccc(C2C3=C(CC(C)(C)CC3=O)Nc3cc4c(cc32)OCO4)cc1 (configuration not stated),1,0,-43,43,4
COc1ccc(CCN(C)C(=O)C(CCSC)NC(=O)c2ccco2)cc1OC (configuration not stated),-17,2,25,-25,3
CN1CC(=O)N2C(c3cccc([N+](=O)[O-])c3)c3[nH]c4ccccc4c3C[C@H]2C1=O (some centres not stated),/,0,-80,80*,-1
O=C(c1cc(-c2cccnc2)nc2ccc(Br)cc12)N1CCN(c2ncccn2)CC1,13,0,-9,9,2
c1ccc(-c2csc(NC3=NCCCCC3)n2)cc1,-10,-1,8,-8,6
SMILES,H9c2 TAG inh,Bfl-1 A1 inh,SR-BI DiI-HDL act,SR-BI HDL uptake,Vif imaging
COc1ccc(NC(=S)N2CCN(C/C=C/c3ccccc3)CC2)cc1OC,/,0,-9,9,65*
CCOCCn1c(=NC(=O)/C=C/c2ccccc2Cl)sc2cc(NC(C)=O)ccc21,/,0,-71,71*,-2
Cc1c(C)n(C)c2ccc(C(=O)NCCCN3CCCC3)cc12,/,0,/,43,3
COc1ccc(OC)c(S(=O)(=O)NC(C)c2ccc(-n3ccnc3)cc2)c1 (configuration not stated),-8,13*,16,-16,14
COc1ccc(NC(=O)Nc2cc3oc4ccccc4c3cc2OC)cc1,/,0,-98,98*,-5
CCN(C(=O)Cc1c(C(=O)O)n(CC)c2ccccc12)c1cccc(C(F)(F)F)c1,/,-1,15,-15,8
CCN(C(=O)CSc1nnc(Nc2cccc(C)c2C)s1)C1CCS(=O)(=O)C1 (configuration not stated),/,1,4,-4,56*
CCOC(=O)c1ccc(Nc2nc(C)cc(C)c2C#N)cc1,/,0,-73,73*,0
O=C(Nc1cccc(F)c1)N1CCCC(CNS(=O)(=O)Cc2ccccc2)C1 (configuration not stated),4,0,2,-2,-9
CCN1CCN(C(CNS(=O)(=O)c2ccc(C)cc2)c2cccnc2)CC1 (configuration not stated),6,1,3,-3,53*
COc1cccc2sc(Nc3nnc(-c4ccccc4Cl)o3)nc12,21,-5,-23,23,24
CCCCC[n+]1cccc2c3ccccc3ccc21,-10,0,9,-9,1
O=[N+]([O-])c1ccc(N/N=C\c2cccn2-c2ccccc2)nc1,56*,0,-37,37,-17
C/C(=N\NC(=O)COc1ccccc1[N+](=O)[O-])c1cccc(NC(=O)c2ccncc2)c1,8,1,-81,81*,-5
CCOC(=O)[C@H]1[C@H]2COc3ccc(OC)cc3[C@@H]2N2C(=O)CN(Cc3ccccc3)C(=O)[C@@]12C,-6,1,13,-13,-1
Cc1cccnc1Nc1nc(-c2ccc(O)cc2O)cs1,3,-1,-71,71*,-30
CCOc1ccc2c(c1)-c1c(ssc1=S)C(C)(C)N2C,2,0,-89,89*,-1
C[N+](C)(C)CCN1C(=O)CSC1=O,-3,1,/,/,55*
Cc1cc(-c2ccccc2)nc(N/N=C/c2cccnc2)n1,1,?,-32,32,-6
CC1=C(C(=O)N(C)C)CC(CC(=O)NCc2cccc3ccccc23)C(=O)N1CCCN1CCCC1=O (configuration not stated),9,/,/,/,2
O=C(O)C1C2CCC(C2)C1C(=O)NCCc1ccccc1 (configuration not stated),-4,?,6,-6,7
COc1ccc(/C=N/Nc2cc(C)nc(-n3nc(C)cc3C)n2)c(OC)c1,/,-3,-79,79*,-4
COc1cccc(-c2cc(C(F)(F)F)nc(-n3cc(C)cn3)n2)c1,7,0,/,/,89*
